Here are results for seven compounds from ChEMBL document CHEMBL1275448, “Identification of a novel multidrug efflux pump of Mycobacterium tuberculosis” (2008).

Holding throughout (format): functional
In assay [1] the test system is Mycolicibacterium smegmatis. Nature of the assay: Resistance factor, ratio of MIC for Mycobacterium smegmatis overexpressing rv0194 gene to MIC for wild-type Mycobacterium smegmatis SMR5. In outline: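 Resistance factor is the MABA MIC for M. smegmatis expressing rv0194 divided by the MIC for wild-type SMR5. MIC was the lowest concentration giving ≥90% viability reduction by fluorescence (ex 530/em 590 nm).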

The subject of assay [2] is Mycolicibacterium smegmatis. Nature of the assay: Antimicrobial activity against Mycobacterium smegmatis overexpressing rv0194 gene by microplate Alamar blue assay. In outline:
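M. smegmatis SMR5 carried either control plasmid pMS2 or rv0194 expression vector pML655. Cells were grown at 37°C in Middlebrook 7H9 with 0.2% glycerol and 0.05% Tween 80, then tested by microplate Alamar blue assay. MIC was the lowest antibiotic concentration reducing culture viability by ≥90%, read by fluorescence (ex 530/em 590 nm, room temperature).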

Assay [3] relates to Mycobacterium tuberculosis variant bovis BCG. Kind of assay: Antimicrobial activity against Mycobacterium bovis BCG ML1034 by microplate Alamar blue assay. In outline:
(§1)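 Whole-cell M. bovis BCG (Institut Pasteur) MABA; mutants carried IS1096::Km insertions. Growth was in Middlebrook 7H9 with 0.2% glycerol, 0.05% Tween 80 and 10% OADC. Final drug ranges: ampicillin 62.5–2,000 μg/ml, vancomycin 1.25–40 μg/ml, streptomycin 0.25–8 μg/ml, chloramphenicol 4–128 μg/ml, tetracycline 0.5–16 μg/ml. MIC was the lowest concentration cutting viability ≥90%, read by fluorescence (ex 530/em 590 nm, room temperature).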

Assay [4] has the same test system. Kind of assay: Antimicrobial activity against Mycobacterium bovis BCG ML1075 carrying transposon IS1096::Km inserted at +899bp of gca gene by microplate Alamar blue assay. In outline:
as §1

Assay [5] has the same test system. Nature of the assay: Antimicrobial activity against Mycobacterium bovis BCG ML1061 carrying transposon IS1096::Km inserted at +19bp of lppA gene by microplate Alamar blue assay. The essentials:
as §1

Assay [6] has the same test system. Nature of the assay: Antimicrobial activity against Mycobacterium bovis BCG ML1029 carrying transposon IS1096::Km inserted at +524bp of bcg2734c gene by microplate Alamar blue assay. In outline: as §1
Assay [7] has the same test system. Nature of the assay: Antimicrobial activity against Mycobacterium bovis BCG ML1037 carrying transposon IS1096::Km inserted at +1765bp of bcg3693 gene by microplate Alamar blue assay. The essentials: as §1
The test system is the same in assay [8]. Kind of assay: Antimicrobial activity against Mycobacterium bovis BCG ML1012 carrying transposon IS1096::Km inserted at +1255bp of bcg3960c gene by microplate Alamar blue assay. In outline: as §1
The test system is the same in assay [9]. Nature of the assay: Antimicrobial activity against Mycobacterium bovis BCG ML1062 carrying transposon IS1096::Km inserted at -18bp of pks11 gene by microplate Alamar blue assay. The essentials: as §1
For assay [10] the test system is unchanged. Nature of the assay: Antimicrobial activity against Mycobacterium bovis BCG ML1047 carrying transposon IS1096::Km inserted at +544bp of fadD23 gene by microplate Alamar blue assay. In outline: as §1
Assay [11] has the same test system. Kind of assay: Antimicrobial activity against Mycobacterium bovis BCG ML1069 carrying transposon IS1096::Km inserted at +205bp of gmhA gene by microplate Alamar blue assay. The essentials:
as §1

Assay [12] shares this test system. Nature of the assay: Antimicrobial activity against Mycobacterium bovis BCG ML1064 carrying transposon IS1096::Km inserted at +569bp of lppB gene by microplate Alamar blue assay. In outline:
as §1

For assay [13] the test system is unchanged. Nature of the assay: Antimicrobial activity against Mycobacterium bovis BCG ML1048 carrying transposon IS1096::Km inserted at +519bp of bcg1567c gene by microplate Alamar blue assay. In outline: as §1
The test system is the same in assay [14]. Kind of assay: Antimicrobial activity against Mycobacterium bovis BCG ML1065 carrying transposon IS1096::Km inserted at +96bp of bcg0061 gene by microplate Alamar blue assay. The essentials:
as §1

Assay [15] shares this test system. Nature of the assay: Antimicrobial activity against Mycobacterium bovis BCG ML1006 carrying transposon IS1096::Km inserted at +720bp of bcg3787 gene by microplate Alamar blue assay. The essentials: as §1
Assay [16] has the same test system. Nature of the assay: Antimicrobial activity against Mycobacterium bovis BCG ML1058 carrying transposon IS1096::Km inserted at +320bp of lprR gene by microplate Alamar blue assay. The essentials:
as §1

Assay [17] has the same test system. Kind of assay: Antimicrobial activity against Mycobacterium bovis BCG ML1044 carrying transposon IS1096::Km inserted at -178bp of ppe33b gene by microplate Alamar blue assay. In outline: as §1
The test system is the same in assay [18]. Nature of the assay: Antimicrobial activity against Mycobacterium bovis BCG ML1007 carrying transposon IS1096::Km inserted at +988bp of ppe53 gene by microplate Alamar blue assay. The essentials: as §1
For assay [19] the test system is unchanged. Nature of the assay: Antimicrobial activity against Mycobacterium bovis BCG ML1050 carrying transposon IS1096::Km inserted at +41bp of bcg2827 gene by microplate Alamar blue assay. The essentials: as §1
Assay [20] shares this test system. Nature of the assay: Antimicrobial activity against Mycobacterium bovis BCG ML1034 carrying transposon IS1096::Km inserted at -54bp of bcg0231 gene by microplate Alamar blue assay. The essentials:
as §1

Assay [21] shares this test system. Kind of assay: Antimicrobial activity against Mycobacterium bovis BCG ML1053 carrying transposon IS1096::Km inserted at +271bp of bcg2326c gene by microplate Alamar blue assay. In outline: as §1
For assay [22] the test system is unchanged. Kind of assay: Antimicrobial activity against Mycobacterium bovis BCG ML1010 carrying transposon IS1096::Km inserted at +43bp of ppe gene by microplate Alamar blue assay. The essentials:
as §1

The test system is the same in assay [23]. Kind of assay: Antimicrobial activity against Mycobacterium bovis BCG ML1013 carrying transposon IS1096::Km inserted at +923bp of cpsY gene by microplate Alamar blue assay. The essentials: as §1
Assay [24] shares this test system. Nature of the assay: Antimicrobial activity against Mycobacterium bovis BCG ML1025 carrying transposon IS1096::Km inserted at +435bp of bcg3145 gene by microplate Alamar blue assay. The essentials:
as §1

The test system is the same in assay [25]. Kind of assay: Antimicrobial activity against Mycobacterium bovis BCG ML1030 carrying transposon IS1096::Km inserted at +849bp of bcg1988c gene by microplate Alamar blue assay. The essentials: as §1
The test system is the same in assay [26]. Nature of the assay: Antimicrobial activity against Mycobacterium bovis BCG ML1046 carrying transposon IS1096::Km inserted at +33bp of bcg2743 gene by microplate Alamar blue assay. In outline:
as §1

The test system is the same in assay [27]. Nature of the assay: Antimicrobial activity against Mycobacterium bovis BCG ML1060 carrying transposon IS1096::Km inserted at -206bp of fadD25/mmpL12 gene by microplate Alamar blue assay. The essentials: as §1
Assay [28] shares this test system. Nature of the assay: Antimicrobial activity against Mycobacterium bovis BCG ML1052 carrying transposon IS1096::Km inserted at +78bp of bcg2824 gene by microplate Alamar blue assay. The essentials:
as §1

The test system is the same in assay [29]. Nature of the assay: Antimicrobial activity against Mycobacterium bovis BCG ML1051 carrying transposon IS1096::Km inserted at -420bp of bcg2965 gene by microplate Alamar blue assay. In outline:
as §1

The test system is the same in assay [30]. Nature of the assay: Antimicrobial activity against Mycobacterium bovis BCG ML1041 carrying transposon IS1096::Km inserted at +1707bp of ppe24 gene by microplate Alamar blue assay. The essentials:
as §1

For assay [31] the test system is unchanged. Kind of assay: Antimicrobial activity against Mycobacterium bovis BCG ML1038 carrying transposon IS1096::Km inserted at +78bp of bcg2735 gene by microplate Alamar blue assay. The essentials: as §1
Assay [32] has the same test system. Nature of the assay: Antimicrobial activity against Mycobacterium bovis BCG ML1009 carrying transposon IS1096::Km inserted at +368bp of cyp121 gene by microplate Alamar blue assay. The essentials: as §1
Assay [33] has the same test system. Nature of the assay: Antimicrobial activity against Mycobacterium bovis BCG ML1036 carrying transposon IS1096::Km inserted at +277bp of agpS gene by microplate Alamar blue assay. The essentials: as §1
The test system is the same in assay [34]. Kind of assay: Antimicrobial activity against Mycobacterium bovis BCG ML1040 carrying transposon IS1096::Km inserted at +1930bp of papA2 gene by microplate Alamar blue assay. The essentials: as §1
The test system is the same in assay [35]. Nature of the assay: Antimicrobial activity against Mycobacterium bovis BCG ML1042 carrying transposon IS1096::Km inserted at -509bp of bcg2123c/pe22 gene by microplate Alamar blue assay. The essentials:
as §1

≈ marks a conversion by molar mass, not a printed value.

Consider `CC[C@H]1OC(=O)[C@H](C)[C@@H](O[C@H]2C[C@@](C)(OC)[C@@H](O)[C@H](C)O2)[C@H](C)[C@@H](O[C@@H]2O[C@H](C)C[C@H](N(C)C)[C@H]2O)[C@](C)(O)C[C@@H](C)C(=O)[C@H](C)[C@@H](O)[C@]1(C)O` [ERYTHROMYCIN], for which the Ratio in [1] is 4. In assay [2], this compound showed an MIC of 10 µg/mL (≈ 13.6 µM).

On to `O=C(N[C@H](CO)[C@H](O)c1ccc([N+](=O)[O-])cc1)C(Cl)Cl` [CHLORAMPHENICOL], for which the Ratio in assay [1] is 1. Moreover, the minimum inhibitory concentration (MIC) in assay [2] amounted to 32 µg/mL (≈ 99 µM); in assay [3], 512 µg/mL (≈ 1580 µM).

Consider `CN[C@H](CC(C)C)C(=O)N[C@H]1C(=O)N[C@@H](CC(N)=O)C(=O)N[C@H]2C(=O)N[C@H]3C(=O)N[C@H](C(=O)N[C@H](C(=O)O)c4cc(O)cc(O)c4-c4cc3ccc4O)[C@H](O)c3ccc(c(Cl)c3)Oc3cc2cc(c3O[C@@H]2O[C@H](CO)[C@@H](O)[C@H](O)[C@H]2O[C@H]2C[C@](C)(N)[C@H](O)[C@H](C)O2)Oc2ccc(cc2Cl)[C@H]1O` [VANCOMYCIN], for which the Ratio in [1] turned out to be 2. Besides, the minimal inhibitory concentration (MIC) in [2] turned out to be 2.5 µg/mL (≈ 1.73 µM); in assay [3], 20 µg/mL (≈ 13.8 µM).

`CO[C@@H]1[C@@H](OC(N)=O)[C@@H](O)[C@H](Oc2ccc3c(O)c(NC(=O)c4ccc(O)c(CC=C(C)C)c4)c(=O)oc3c2C)OC1(C)C` [NOVOBIOCIN]: in assay [1], the Ratio was 2. Also, it took 8 µg/mL (≈ 13.1 µM) to inhibit growth in [2] (MIC).

As to `CN[C@@H]1[C@H](O[C@H]2[C@H](O[C@H]3[C@H](O)[C@@H](O)[C@H](N=C(N)N)[C@@H](O)[C@@H]3N=C(N)N)O[C@@H](C)[C@]2(O)C=O)O[C@@H](CO)[C@H](O)[C@H]1O` [STREPTOMYCIN], in [3], the minimum inhibitory concentration (MIC) amounted to 16 µg/mL (≈ 27.5 µM).

`CC1(C)S[C@@H]2[C@H](NC(=O)[C@H](N)c3ccccc3)C(=O)N2[C@H]1C(=O)O` [AMPICILLIN]: the MIC is 2000 µg/mL (≈ 5720 µM) in assay [4]; above 2000 µg/mL in assay [5]; above 2000 µg/mL in assay [6]; 250 µg/mL (≈ 715 µM) in [7]; above 2000 µg/mL in [8]; above 2000 µg/mL in assay [9]. In addition, the MIC was 2000 µg/mL (≈ 5720 µM) in assay [10]; 250 µg/mL (≈ 715 µM) in assay [2]; 2000 µg/mL (≈ 5720 µM) in assay [11]; 2000 µg/mL (≈ 5720 µM) in assay [12]; 250 µg/mL (≈ 715 µM) in assay [13]; above 2000 µg/mL in [14]. Also, the minimum inhibitory concentration (MIC) was found to be 2000 µg/mL (≈ 5720 µM) in assay [15]; 2000 µg/mL (≈ 5720 µM) in assay [16]; 250 µg/mL (≈ 715 µM) in [17]; 2000 µg/mL (≈ 5720 µM) in assay [18]; 2000 µg/mL (≈ 5720 µM) in assay [19]; 2000 µg/mL (≈ 5720 µM) in assay [20]. For the same compound, the MIC in [21] worked out at 2000 µg/mL (≈ 5720 µM); in assay [22] it was 500 µg/mL (≈ 1430 µM); in assay [23], 2000 µg/mL (≈ 5720 µM); in [24] it was 250 µg/mL (≈ 715 µM); in assay [25], 2000 µg/mL (≈ 5720 µM); in assay [26], 500 µg/mL (≈ 1430 µM). Also, the minimum inhibitory concentration (MIC) in [27] is 250 µg/mL (≈ 715 µM); in [28], above 500 µg/mL; in assay [29], above 500 µg/mL; in assay [30] it was above 2000 µg/mL; in [31], 2000 µg/mL (≈ 5720 µM); in assay [3], 2000 µg/mL (≈ 5720 µM). Further, the MIC in [32] was 2000 µg/mL (≈ 5720 µM); in assay [33], 250 µg/mL (≈ 715 µM); in assay [34], 2000 µg/mL (≈ 5720 µM); in assay [35] it was 500 µg/mL (≈ 1430 µM). Moreover, the Ratio in [1] is listed as 2.

Consider `CN(C)[C@@H]1C(O)=C(C(N)=O)C(=O)[C@@]2(O)C(O)=C3C(=O)c4c(O)cccc4[C@@](C)(O)[C@H]3C[C@@H]12` [TETRACYCLINE], for which, in assay [1], the Ratio amounted to 1. Moreover, the minimal inhibitory concentration (MIC) in assay [2] is 0.3 µg/mL (≈ 0.675 µM); in assay [3] it was above 16 µg/mL.
